Source: ChEMBL document CHEMBL5705899 (Biochem J, 2014)
The source made the active and inactive calls. The rule behind the calls is not given here.

How the values were obtained:
[1] = target: Serine/threonine-protein kinase pim-3 (Homo sapiens) (UniProt Q86V86); assay: Inhibition of human PIM3 at 1 uM using RBER-GSK3 as substrate in presence of 33P-ATP by ProQinase assay
[2] = target: Mitogen-activated protein kinase kinase kinase 5 (Homo sapiens) (UniProt Q99683); assay: Inhibition of human ASK1 at 1 uM using RBER-GSK3 as substrate in presence of 33P-ATP by ProQinase assay
[3] = target: Platelet-derived growth factor receptor alpha (Homo sapiens) (UniProt P16234); assay: Inhibition of human PDGFRalpha at 1 uM using Poly(Ala,Glu,Lys,Tyr) as substrate in presence of 33P-ATP by ProQinase assay
[4] = target: Vascular endothelial growth factor receptor 1 (Homo sapiens) (UniProt P17948); assay: Inhibition of human VEGFR1 at 1 uM using polyEY as substrate in presence of 33P-ATP by ProQinase assay
Chain of Vascular endothelial growth factor receptor 1 (Homo sapiens) (P17948 whole entry, the tested form may be a part): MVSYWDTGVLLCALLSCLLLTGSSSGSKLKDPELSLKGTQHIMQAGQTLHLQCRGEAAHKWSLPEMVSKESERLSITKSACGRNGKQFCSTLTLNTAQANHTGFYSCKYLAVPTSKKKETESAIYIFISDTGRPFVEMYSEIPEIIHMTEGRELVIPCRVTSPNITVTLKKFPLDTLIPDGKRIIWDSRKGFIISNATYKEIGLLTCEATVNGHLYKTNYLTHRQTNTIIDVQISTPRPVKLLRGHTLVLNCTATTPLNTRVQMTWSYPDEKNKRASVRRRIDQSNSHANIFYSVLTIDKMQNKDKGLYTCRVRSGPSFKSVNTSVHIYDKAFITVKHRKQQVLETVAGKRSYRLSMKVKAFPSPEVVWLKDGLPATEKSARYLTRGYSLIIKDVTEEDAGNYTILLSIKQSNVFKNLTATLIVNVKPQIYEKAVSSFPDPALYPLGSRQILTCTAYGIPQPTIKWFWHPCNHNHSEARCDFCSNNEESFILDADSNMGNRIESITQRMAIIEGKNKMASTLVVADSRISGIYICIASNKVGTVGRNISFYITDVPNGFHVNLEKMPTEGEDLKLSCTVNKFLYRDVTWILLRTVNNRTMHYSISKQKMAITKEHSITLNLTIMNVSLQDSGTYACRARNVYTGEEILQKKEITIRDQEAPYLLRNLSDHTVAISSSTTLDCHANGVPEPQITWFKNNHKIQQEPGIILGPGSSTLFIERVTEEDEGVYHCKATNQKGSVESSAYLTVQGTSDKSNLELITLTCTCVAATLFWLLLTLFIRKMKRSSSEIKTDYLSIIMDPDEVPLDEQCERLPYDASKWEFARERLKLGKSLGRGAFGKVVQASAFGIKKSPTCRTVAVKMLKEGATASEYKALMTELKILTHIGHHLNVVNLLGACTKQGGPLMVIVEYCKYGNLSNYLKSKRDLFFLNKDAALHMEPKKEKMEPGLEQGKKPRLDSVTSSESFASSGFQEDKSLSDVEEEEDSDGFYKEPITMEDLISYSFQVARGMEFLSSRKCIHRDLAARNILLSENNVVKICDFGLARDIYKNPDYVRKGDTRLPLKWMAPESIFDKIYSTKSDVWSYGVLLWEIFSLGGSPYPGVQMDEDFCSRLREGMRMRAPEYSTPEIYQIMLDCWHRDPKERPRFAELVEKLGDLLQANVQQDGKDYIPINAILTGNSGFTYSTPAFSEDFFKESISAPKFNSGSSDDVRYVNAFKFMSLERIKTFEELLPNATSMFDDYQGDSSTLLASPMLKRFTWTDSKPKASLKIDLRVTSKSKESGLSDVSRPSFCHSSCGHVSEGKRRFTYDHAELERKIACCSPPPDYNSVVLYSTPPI

Homo sapiens = organism: Homo sapiens; assay: Inhibition of recombinant human N-terminal His6-tagged PI3Kalpha E542K mutant (2 to 1068 residues)/p85A (1 to 724 residues) expressed in baculovirus expression system at 1 uM using diC8 PIP2 as substrate incubated for 80 mins by ADP-Glo assay
[5] = target: Misshapen-like kinase 1 (Homo sapiens) (UniProt Q8N4C8); assay: Inhibition of human MINK1 at 1 uM using RBER-CHKtide as substrate in presence of 33P-ATP by ProQinase assay
[6] = target: Mitogen-activated protein kinase kinase kinase 1 (Homo sapiens) (UniProt Q13233); assay: Inhibition of recombinant human N-terminal GST/C-terminal His6-tagged MEKK1 ((877 to 1563 residues) expressed in Escherichia coli assessed as remaining activity at 1 uM using MBP as substrate incubated for 30 mins in presence of [gamma-33P]ATP by filter binding method relative to control
Chain of Mitogen-activated protein kinase kinase kinase 1 (Homo sapiens) (Q13233 whole entry, the tested form may be a part): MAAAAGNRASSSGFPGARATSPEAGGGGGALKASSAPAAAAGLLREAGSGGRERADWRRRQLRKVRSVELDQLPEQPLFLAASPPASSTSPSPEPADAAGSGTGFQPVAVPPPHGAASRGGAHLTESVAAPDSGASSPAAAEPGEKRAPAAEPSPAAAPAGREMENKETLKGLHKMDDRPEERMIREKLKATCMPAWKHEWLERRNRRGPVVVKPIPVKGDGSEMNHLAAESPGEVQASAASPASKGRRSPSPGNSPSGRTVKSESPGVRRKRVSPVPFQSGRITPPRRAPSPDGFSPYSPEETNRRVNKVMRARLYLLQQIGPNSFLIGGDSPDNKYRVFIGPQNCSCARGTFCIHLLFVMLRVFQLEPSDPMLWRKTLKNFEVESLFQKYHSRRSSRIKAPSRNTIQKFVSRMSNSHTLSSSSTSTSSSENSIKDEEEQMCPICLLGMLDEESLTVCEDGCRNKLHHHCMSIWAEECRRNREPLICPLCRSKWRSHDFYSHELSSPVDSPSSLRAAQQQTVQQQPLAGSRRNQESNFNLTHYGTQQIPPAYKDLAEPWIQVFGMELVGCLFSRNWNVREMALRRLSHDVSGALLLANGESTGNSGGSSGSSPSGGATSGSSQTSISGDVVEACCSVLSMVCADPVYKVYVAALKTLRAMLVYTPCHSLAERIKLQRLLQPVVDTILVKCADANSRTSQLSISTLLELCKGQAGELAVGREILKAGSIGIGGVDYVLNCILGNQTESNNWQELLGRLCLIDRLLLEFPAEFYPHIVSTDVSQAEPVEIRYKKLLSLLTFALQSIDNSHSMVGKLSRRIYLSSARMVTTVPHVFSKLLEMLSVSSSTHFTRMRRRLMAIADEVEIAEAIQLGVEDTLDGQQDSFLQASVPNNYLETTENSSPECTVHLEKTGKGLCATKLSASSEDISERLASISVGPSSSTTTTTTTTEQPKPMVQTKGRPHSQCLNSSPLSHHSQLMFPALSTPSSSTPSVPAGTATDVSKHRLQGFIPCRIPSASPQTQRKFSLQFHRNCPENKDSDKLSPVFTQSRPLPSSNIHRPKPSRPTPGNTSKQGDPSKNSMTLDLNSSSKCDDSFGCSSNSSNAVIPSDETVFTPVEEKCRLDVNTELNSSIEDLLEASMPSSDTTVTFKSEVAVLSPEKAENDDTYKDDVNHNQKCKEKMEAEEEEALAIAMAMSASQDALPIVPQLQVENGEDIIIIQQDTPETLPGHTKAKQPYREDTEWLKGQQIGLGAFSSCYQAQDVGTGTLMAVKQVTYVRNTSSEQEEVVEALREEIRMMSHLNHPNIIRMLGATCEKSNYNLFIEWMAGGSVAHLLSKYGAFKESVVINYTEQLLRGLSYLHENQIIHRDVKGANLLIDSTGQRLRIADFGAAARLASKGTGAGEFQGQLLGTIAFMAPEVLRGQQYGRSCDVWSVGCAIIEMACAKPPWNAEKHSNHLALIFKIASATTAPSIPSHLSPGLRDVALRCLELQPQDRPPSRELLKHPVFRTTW

[7] = target: Ephrin type-A receptor 2 (Homo sapiens) (UniProt P29317); assay: (§1) Inhibition of recombinant human N-terminal GST-tagged EPHA2 (591 to 976 residues) expressed in Escherichia coli assessed as remaining activity at 1 uM using Poly (Glu,Tyr) as substrate incubated for 30 mins in presence of [gamma-33P]ATP by filter binding method relative to control
[8] = target: CDK9/cyclin T1 (Homo sapiens) (UniProt O60563+P50750); assay: as §1, with “CDK9 (1” for “EPHA2 (591”, “372 residues)/Cyclin T1 (1 to 726” for “976”, “baculovirus infected Sf21 cells” for “Escherichia coli”, “YSPTSPSYSPTSPSYSPTSPKKK” for “Poly (Glu,Tyr)”
[9] = target: Ribosomal protein S6 kinase alpha-3 (Homo sapiens) (UniProt P51812); assay: Inhibition of human RPS6KA3 at 1 uM using bio-4xCHKT as substrate in presence of 33P-ATP by ProQinase assay
[10] = target: Casein kinase I isoform alpha (Homo sapiens) (UniProt P48729); assay: Inhibition of human CK1alpha1 at 1 uM using casein as substrate in presence of 33P-ATP by ProQinase assay
Chain of Casein kinase I isoform alpha (Homo sapiens) (P48729 2-337 limits assumed): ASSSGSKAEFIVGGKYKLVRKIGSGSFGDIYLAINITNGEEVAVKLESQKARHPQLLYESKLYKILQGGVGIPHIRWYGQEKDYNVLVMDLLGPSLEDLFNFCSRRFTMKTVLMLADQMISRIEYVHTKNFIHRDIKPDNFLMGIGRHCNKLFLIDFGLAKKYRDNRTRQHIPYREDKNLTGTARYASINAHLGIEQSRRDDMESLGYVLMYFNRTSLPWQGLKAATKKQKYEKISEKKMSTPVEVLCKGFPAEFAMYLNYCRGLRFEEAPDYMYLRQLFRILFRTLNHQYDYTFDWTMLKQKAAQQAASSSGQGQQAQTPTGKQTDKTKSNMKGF

[11] = target: Serine/threonine-protein kinase 24 (Homo sapiens) (UniProt Q9Y6E0); assay: Inhibition of recombinant human N-terminal GST-tagged MST3 (1 to 431 residues) expressed in baculovirus infected Sf21 cells assessed as remaining activity at 1 uM using MBP as substrate incubated for 30 mins in presence of [gamma-33P]ATP by filter binding method relative to control
[12] = target: Tyrosine-protein kinase BTK (Homo sapiens) (UniProt Q06187); assay: Inhibition of recombinant human N-terminal His6-tagged BTK (2 to 659 residues) expressed in baculovirus infected Sf21 cells assessed as remaining activity at 1 uM using KVEKIGEGTYGVVYK as substrate incubated for 30 mins in presence of [gamma-33P]ATP by filter binding method relative to control
[13] = target: Myosin light chain kinase, smooth muscle (Homo sapiens) (UniProt Q15746); assay: Inhibition of human MYLK at 1 uM using RB-S6P as substrate in presence of 33P-ATP by ProQinase assay
[14] = target: Tyrosine-protein kinase JAK2 (Homo sapiens) (UniProt O60674); assay: Inhibition of JAK2 (unknown origin) assessed as remaining activity at 1 uM relative to control
How it was run: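 Dundee panel of 140 protein kinases, tested at a single 1 μM concentration. Each assay was run in triplicate. Remaining activity is expressed relative to a control reaction without inhibitor, as mean ± S.D. Conditions for each kinase were those of the screening centre.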

[15] = target: Serine/threonine-protein kinase ULK1 (Homo sapiens) (UniProt O75385); assay: Inhibition of recombinant human ULK1 (2 to 1050 residues) expressed in baculovirus infected Sf21 cells assessed as remaining activity at 1 uM using MBP as substrate incubated for 30 mins in presence of [gamma-33P]ATP by filter binding method relative to control
Chain of Serine/threonine-protein kinase ULK1 (Homo sapiens) (O75385 whole entry, the tested form may be a part): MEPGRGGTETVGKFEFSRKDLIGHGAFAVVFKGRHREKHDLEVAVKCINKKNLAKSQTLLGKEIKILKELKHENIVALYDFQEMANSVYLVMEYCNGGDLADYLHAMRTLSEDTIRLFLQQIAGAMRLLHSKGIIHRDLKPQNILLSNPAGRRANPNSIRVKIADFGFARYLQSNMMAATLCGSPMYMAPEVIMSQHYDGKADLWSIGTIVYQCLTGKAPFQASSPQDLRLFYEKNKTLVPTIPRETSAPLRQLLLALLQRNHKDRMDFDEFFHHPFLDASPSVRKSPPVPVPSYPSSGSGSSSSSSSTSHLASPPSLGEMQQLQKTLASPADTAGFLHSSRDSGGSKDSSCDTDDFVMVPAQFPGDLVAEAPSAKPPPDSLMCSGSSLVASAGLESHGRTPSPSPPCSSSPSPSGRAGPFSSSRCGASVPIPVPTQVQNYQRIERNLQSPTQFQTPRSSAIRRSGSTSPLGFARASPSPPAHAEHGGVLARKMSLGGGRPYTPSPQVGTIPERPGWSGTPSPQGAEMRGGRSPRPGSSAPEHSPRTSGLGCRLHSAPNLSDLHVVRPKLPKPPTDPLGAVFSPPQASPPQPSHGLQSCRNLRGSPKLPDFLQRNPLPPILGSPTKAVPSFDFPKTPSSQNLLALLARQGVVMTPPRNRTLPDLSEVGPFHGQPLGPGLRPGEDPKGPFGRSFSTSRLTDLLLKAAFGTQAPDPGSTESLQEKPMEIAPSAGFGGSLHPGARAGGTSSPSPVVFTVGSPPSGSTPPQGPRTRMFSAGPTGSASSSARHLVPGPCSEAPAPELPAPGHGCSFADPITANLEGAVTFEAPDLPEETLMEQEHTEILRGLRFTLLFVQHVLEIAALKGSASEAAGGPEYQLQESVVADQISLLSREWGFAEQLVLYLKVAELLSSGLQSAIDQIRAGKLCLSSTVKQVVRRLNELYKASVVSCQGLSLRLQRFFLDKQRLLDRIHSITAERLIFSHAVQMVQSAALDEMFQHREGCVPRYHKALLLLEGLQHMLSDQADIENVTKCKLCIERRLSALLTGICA

[16] = target: Aurora kinase A (Homo sapiens) (UniProt O14965); assay: Inhibition of recombinant human N-terminal Hi6-tagged Aurora A (2 to 403 residues) expressed in Escherichia coli assessed as remaining activity at 1 uM using LRRLSLGLRRLSLGLRRLSLGLRRLSLG as substrate incubated for 30 mins in presence of [gamma-33P]ATP by filter binding method relative to control
[17] = target: Calcium/calmodulin-dependent protein kinase kinase 1 (Homo sapiens) (UniProt Q8N5S9); assay: Inhibition of human CAMKK1 at 1 uM using RB-CTF as substrate in presence of 33P-ATP by ProQinase assay
[18] = target: 5'-AMP-activated protein kinase catalytic subunit alpha-1 (Homo sapiens) (UniProt Q13131); assay: Inhibition of human AMPKalpha1 (1 to 550 residues) at 1 uM using RBER-CHKtide as substrate in presence of 33P-ATP by ProQinase assay
[19] = target: MAP kinase-activated protein kinase 3 (Homo sapiens) (UniProt Q16644); assay: Inhibition of recombinant human N-terminal GST-tagged MAPKAPK3 (2 to 382 residues) expressed in Escherichia coli assessed as remaining activity at 1 uM using KKLNRTLSVA as substrate incubated for 30 mins in presence of [gamma-33P]ATP by filter binding method relative to control
[20] = target: Calcium/calmodulin-dependent protein kinase type 1 (Homo sapiens) (UniProt Q14012); assay: Inhibition of recombinant human N-terminal GST-tagged CAMK1alpha (2 to 369 residues) expressed in Escherichia coli assessed as remaining activity at 1 uM using YLRRRLSDSNF as substrate incubated for 30 mins in presence of [gamma-33P]ATP by filter binding method relative to control
[21] = target: Serine/threonine-protein kinase 16 (Homo sapiens) (UniProt O75716); assay: Inhibition of recombinant human N-terminal GST-tagged MPSK1 (1 to 305 residues) expressed in Escherichia coli assessed as remaining activity at 1 uM using RRHYYYDTHTNTYYLRTFGHNTRR as substrate incubated for 30 mins in presence of [gamma-33P]ATP by filter binding method relative to control
Chain of Serine/threonine-protein kinase 16 (Homo sapiens) (O75716 whole entry, the tested form may be a part): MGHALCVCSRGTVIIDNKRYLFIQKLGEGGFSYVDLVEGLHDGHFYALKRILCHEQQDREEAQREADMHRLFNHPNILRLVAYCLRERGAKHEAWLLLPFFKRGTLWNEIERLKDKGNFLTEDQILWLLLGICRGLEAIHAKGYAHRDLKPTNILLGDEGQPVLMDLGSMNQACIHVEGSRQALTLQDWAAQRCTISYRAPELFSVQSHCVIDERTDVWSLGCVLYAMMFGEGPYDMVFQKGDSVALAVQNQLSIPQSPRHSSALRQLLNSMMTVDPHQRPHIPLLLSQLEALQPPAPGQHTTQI

SMILES: CC(C)(O)CNc1ncc(-c2ccnc(Nc3ccnc(Cl)c3)n2)c(CC2CC2)n1
- inhibition [1]: inactive
- inhibition [2]: inactive
- inhibition [3]: inactive
- inhibition [4]: inactive
- inhibition (Homo sapiens): inactive
- inhibition [5]: inactive
- Activity [6]: 109%
- Activity [7]: 101%
- Activity [8]: 91%
- inhibition [9]: inactive
- inhibition [10]: inactive
- Activity [11]: 118%
- Activity [12]: 108%
- inhibition [13]: inactive
- Activity [14]: 93%
- Activity [15]: 98%
- Activity [16]: 110%
- inhibition [17]: inactive
- inhibition [18]: inactive
- Activity [19]: 115%
- Activity [20]: 116%
- Activity [21]: 118%
